Rows were chosen to be rich in hits. Some 1.1% of all compounds tested hit in one or more screens of this group.
C-LANA FP: inhibitors of KSHV LANA C-terminal domain DNA binding; inhibition, % at 9 µM; AID 504423; 0.078% of 340,000 active; MBP-C-LANA/FAM-LBS DNA binding, fluorescence polarization;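 active = highest replicate inhibition at or above 60% at 9 µM, even if other replicates fall short; inactive = all replicates below 60% inhibition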;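 note: 0% = neutral control wells and 100% = 4 µM acridine orange control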
CAL PDZ FP-1: blocks peptide binding to the human CAL PDZ domain | inhibition, % at 24.9 µM | 0.92% of 300,000 active | purified CAL PDZ, TMR-peptide fluorescence polarization, 1 h;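 active = mean inhibition of at least 30% with at least half of replicates also reaching 30%; inconclusive = no clear call, values can overlap the other calls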;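 note: 0% = DMSO neutral control and 100% = excess unlabeled competitor peptide PRC23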
miR-122 sensor: blocks miR-122 activity in Huh7 sensor cells | Huh7 miR-122 Renilla luciferase sensor, 48 h; neutral wells = 0, positive control = 100 | activation (reporter increase), % at 12.5 µM | 0.3% of 340,000 active | AID 602342;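 active = mean replicate activation score at least 90 and every replicate individually at or above 90; inconclusive = only one of the two criteria met; inactive = neither criterion met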;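 note: higher luciferase means less miR-122 activity so hits act as miR-122 inhibitors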
Keap1 Nrf2 FP: Keap1-Nrf2 (human) interaction inhibition | Keap1 Kelch-Nrf2 peptide fluorescence polarization, 1536-well | AID 504523 | inhibition, % at 9.4 µM | Q14145 | 0.15% of 340,000 active; in the data active = inhibition above about 12%; inconclusive = no clear call, values can overlap the other calls; inactive = below about 7.3%;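 note: human Keap1 Kelch domain with fluorescein labeled Nrf2 9mer peptide probe; 0% = neutral control wells and 100% = peptide positive control; higher means more block of Keap1 binding to Nrf2 peptide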
CAL PDZ FP-2: inhibitors of human CAL PDZ peptide binding; 0.02% of 330,000 active; AID 504414; purified CAL PDZ, TMR-peptide fluorescence polarization, 1 h; Q9HD26; inhibition, % at 20 µM;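 active = highest replicate inhibition of at least 40%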;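 note: plate controls were DMSO neutral control wells for no effect and unlabeled competitor peptide control wells for full effect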
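Assay system – tagged CAL PDZ protein CerCALP, purified · Timing – 1 h at RT · Compound – single point, 20 µM · Measured by – fluorescence polarization from S- and P-plane intensities, G-factor corrected · Evaluation – inhibition from polarization loss · Probe or stimulus – TMR reporter peptide T*-PRC34 · Buffer or medium – pH 7.4 phosphate-saline buffer, reducing agent, detergent, IgG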
The depositor's hits bear a star; u = inconclusive; x = no result given; [ ] = dose if it differs, or a comment.

SMILES	C-LANA FP	CAL PDZ FP-1	miR-122 sensor	Keap1 Nrf2 FP	CAL PDZ FP-2
O=c1[nH]c(=O)n(Cc2ccco2)c(O)c1C=NCc1cccs1	1	-3	-5	-1	x
N#Cc1cccc(-c2ccc([C@H]3[C@H]4CN(C(=O)Cc5cccnc5)CCCCN4[C@H]3CO)cc2)c1	x	x	-5[16.7 µM]	x	x
CCC1CN1P(=O)(c1ccccc1)N1CC1CC (stereo not given)	0	113*	1	-1	0
Cc1ccccc1S(=O)(=O)N1[C@@H]2c3ccc(-c4cccnc4)c(=O)n3C[C@H]1[C@H](CO)[C@H]2C(=O)O	x	x	-1[16.7 µM]	x	x
CC(=O)N1CCN(CC(=O)Nc2ccc(C#N)c(Cl)c2)CC1	1	1	x	6	0
COc1ccc(-c2ccc([C@@H]3[C@H](CO)N4CCCCN(C(=O)Cc5ccccc5)C[C@@H]34)cc2)cc1	x	x	-2[16.7 µM]	x	x
Cc1ccc(-n2c(O)c(C=NC3CCCCC3N)c(=O)[nH]c2=O)cc1C (stereo not given)	-1	-2	-5	-6	-2
CN1C(=O)/C(=C/C=C/c2ccco2)C(=O)NC1=S	60*	-3	x	-26	-4
O=C1NC(=O)N(c2ccccc2)C(=O)/C1=C/C=C/c1ccco1	5	-1	-2	-13	-3
CCOP(=O)(OCC)C(O)c1ccc(N(C)C)cc1 (stereo not given)	-1	30*	x	-4	-1
COc1ccc(Nc2ncc(C(=O)N3CCC4(CC3)OCCO4)c3ccccc23)cc1	1	80*	8	-3	0
COc1cc(/C=C2\C(=O)NC(=O)N(c3ccccc3)C2=O)cc(OC)c1O	1	x	-3	-3	-1
CN(C)c1ccc(C=C2C(=O)NC(=S)NC2=O)cc1	0	185*	5	-2	0
COc1ccc(-c2nc3ccccc3n2OC(=O)N(C)C)cc1	-1	2	114*	-4	x
N#Cc1cccc(-c2ccc([C@@H]3[C@@H](CO)N4CCCCN(C(=O)Cc5ccccc5)C[C@H]34)cc2)c1	x	x	-11[16.7 µM]	x	x
O=C(Cc1ccccc1)N1CCCCN2[C@@H](CO)[C@@H](c3ccc(-c4ccccc4)cc3)[C@@H]2C1	x	x	-4[16.7 µM]	x	x
Cc1cc(OC(C)C(=O)NCc2ccncc2)c2c3c(c(=O)oc2c1)CCC3 (stereo not given)	0	31*	-5	2	-1
CCC(C)N1C(=O)/C(=C\c2cc3c4c(c2)CCCN4CCC3)C(=O)NC1=S (stereo not given)	0	65*	-11	-5	0
COc1cc(/C=C2\C(=O)NC(=O)N(c3ccccc3)C2=O)c([N+](=O)[O-])cc1OC	0	0	x	u	46*
COc1ccc(N2C(=O)CC(=O)NC2=O)cc1	-2	-4	236*	-5	0
C[C@]12CC[C@H](O)C[C@H]1CC[C@@H]1[C@@H]2C[C@@H](O)[C@]2(C)[C@@H](C3=CC(=O)OC3)CC[C@]12O	1	1	21	-3	0
CCN(CC)S(=O)(=O)c1ccc(C)c(NCC(=O)Nc2ccc(C#N)c(Cl)c2)c1	-1	0	119*	2	-2
CCOP(=O)(OCC)C(O)c1ccc(Br)cc1 (stereo not given)	1	-4	x	0	0
COc1ccc(C(CNC(=O)Cc2ccc(Cl)c(Cl)c2)N2CCCCC2)cc1 (stereo not given)	-1	61*	11	0	0
CCn1c(O)c(C=NCc2cccs2)c(=O)[nH]c1=O	-2	51*	0	-3	0
SMILES	C-LANA FP	CAL PDZ FP-1	miR-122 sensor	Keap1 Nrf2 FP	CAL PDZ FP-2
COc1ccc2c(c1)C(NC(C)=O)CCc1cc(OC)c(OC)c(OC)c1-2 (stereo not given)	0	-1	75	-2	0
COc1ccc(/C=C2\C(=O)NC(=S)N(C)C2=O)cc1C	16	-2	x	47*	-2
C/C(CC(c1ccccc1)c1c(O)c2ccccc2oc1=O)=N\Nc1ccc([N+](=O)[O-])cc1[N+](=O)[O-] (stereo not given)	0	3	14	-2	0
O=C(O)[C@H]1[C@H](CO)[C@H]2Cn3c(ccc(C4=CCCC4)c3=O)[C@@H]1N2C(=O)Cc1ccccn1	x	x	-5[16.7 µM]	x	x
C=CCn1c(O)c(C(C)=Nc2ccc(C(=O)O)cc2)c(=O)[nH]c1=O	0	82*	-2	0	0
C1CCC2S[C@H]3CCCCC3NC2C1 (stereo not given in full)	0	58*	6	-3	-1
CCN1[C@@H]2c3ccc(-c4cccc(C(=O)N(C)C)c4)c(=O)n3C[C@H]1[C@H](CO)[C@H]2C(=O)OC	x	x	3[16.7 µM]	x	x

Screening data deposited in PubChem BioAssay by Broad Institute.
